ATG4B inh: ATG4B protease inhibitors, primary screen, biochemical, fluorescence, uHTS. Cysteine protease ATG4B (Homo sapiens), Q9Y4P1. ATG4B cleavage of LC3-PLA2, NBD-HPC fluorescence, 1 h. inhibition, % at 8.33 µM. actives 0.51% (n = 340,000). AID 504462, 2011; in the data active = inhibition above about 40%
Rpn11 block: Rpn11 (PSMD14) deubiquitinase inhibitors, primary screen, biochemical, fluorescence polarization, uHTS; 26S proteasome non-ATPase regulatory subunit 14 (Homo sapiens), O00487; human 26S proteasome, Ub4-pepOG fluorescence polarization; 20S core pre-blocked with epoxomicin; inhibition, % at 20 µM; actives 0.59% (n = 360,000); AID 588493, 2011;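 active = inhibition at 20 µM, scaled to each plate's controls, above about 33%, limit read from the data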
Target sequence (O00487 whole entry, looked up): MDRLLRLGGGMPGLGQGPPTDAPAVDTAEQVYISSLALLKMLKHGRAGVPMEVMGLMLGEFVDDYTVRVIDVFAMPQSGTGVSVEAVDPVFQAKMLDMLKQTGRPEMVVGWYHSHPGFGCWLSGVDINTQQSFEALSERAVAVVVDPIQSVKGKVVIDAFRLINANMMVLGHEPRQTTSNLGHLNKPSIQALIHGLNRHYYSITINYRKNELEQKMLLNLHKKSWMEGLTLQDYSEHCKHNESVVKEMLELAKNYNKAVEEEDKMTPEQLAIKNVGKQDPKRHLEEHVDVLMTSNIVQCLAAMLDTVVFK
HNF4A DNA FP: change in binding of human HNF4A to DNA, primary screen, biochemical, fluorescence polarization, FITC-DNA | 1 h | activity change, % at 10 µM | actives 0.3% (n = 360,000) | AID 1224865, 2016; in the data active = activity change above about 30%, passing the limit was not always enough
TPT1 inhibitor: Candida albicans TPT1 enzyme inhibitors, primary screen, biochemical, fluorescence polarization | tRNA 2'-phosphotransferase TPT1 (Candida albicans SC5314) | recombinant caTPT1, FP RNA substrate dephosphorylation | inhibition, % at 5 µM | actives 0.81% (n = 300,000);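 active = inhibition above the mean of all tested compounds plus 3 SD, set per screening campaign, cut at about 24% in these data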;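 also: plate controls were DMSO alone for no effect and ferristatin control at 100 nM for full effect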
CSN inh: inhibitors of CSN-mediated cullin deneddylation, primary screen, biochemical, fluorescence polarization, uHTS. COP9 signalosome complex subunit 5 (Homo sapiens), Q92905. Purified CSN, SCF-Nedd8-OG deneddylation. inhibition, % at 12.5 µM. actives 0.38% (n = 360,000). AID 651999, 2013;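 active = pattern-corrected inhibition above about 35%, with an unprinted fluorescence ratio check between 0.5 and 1.5, limit read from the data, passing the limit was not always enough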;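 also: 0% = enzyme with substrate and 100% = substrate without enzyme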
Target sequence (Q92905 whole entry, looked up, one chain of several): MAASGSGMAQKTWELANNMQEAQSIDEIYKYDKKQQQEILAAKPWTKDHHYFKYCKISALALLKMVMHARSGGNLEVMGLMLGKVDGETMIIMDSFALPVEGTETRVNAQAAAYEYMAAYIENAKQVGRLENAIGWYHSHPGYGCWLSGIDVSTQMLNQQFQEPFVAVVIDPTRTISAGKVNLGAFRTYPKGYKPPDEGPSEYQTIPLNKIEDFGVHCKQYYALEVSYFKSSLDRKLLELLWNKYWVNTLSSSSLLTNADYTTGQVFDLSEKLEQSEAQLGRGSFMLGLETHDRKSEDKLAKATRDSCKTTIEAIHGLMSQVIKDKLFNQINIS
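assay system = purified human Csn5 enzyme expressed in HEK293T cells | amount = 0.24 nM enzyme | buffer or medium = Tris/NaCl/DTT buffer, pH 7.5 | reagent = 10 nM SCFSkp2-Nedd8OG | compound = one concentration, 12.5 µM, 0.25% DMSO | times = 90 min reaction at room temperature | signal = FP | read-out basis = % inhibition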
SENP1 inh: human SENP1 catalytic domain inhibitors, primary screen, biochemical, FRET, uHTS | AID 624204, 2012 | inhibition, % at 10 µM | actives 0.21% (n = 360,000) | Sentrin-specific protease 1 (Homo sapiens), Q9P0U3 | recombinant SENP1 catalytic domain, CyPet-SUMO1-YPet FRET cleavage;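 active = inhibition at least 30% at 10 µM, raw YFP signal under a set limit, fluorescence ratio 0.5 to 1.5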;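 also: 0% = enzyme with DMSO and 100% = no enzyme wells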
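Test system: human SENP1 catalytic domain; medium: Tris pH 8 buffer plus EDTA, NaCl, BME, BSA, NP40, catalase; incubation: 50 min reaction at room temperature; technique: FRET, CFP and YFP emission; controls: no-enzyme low control and enzyme-plus-DMSO high control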
CSN5 deneddyl: Csn5 deneddylation inhibitors, confirmation, biochemical, fluorescence polarization, single concentration, SCF-Nedd8OG substrate. Csn5 deneddylation of SCF-Nedd8OG, 90 min. actives 62% (n = 540). inhibition, % at 16.6 µM. AID 720654, 2013. shares compounds with CSN inh; in the data active = inhibition above about 50%;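 also: 0% = DMSO with enzyme and 100% = no enzyme wells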
MMP-2 counter: MMP-2 protease inhibition counter-screen, confirmation, counter-screen for CSN deneddylation inhibitor project, biochemical, fluorescence, single concentration; actives 33% (n = 540); recombinant MMP-2, FRET substrate fluorescence, 60 min; inhibition, % at 16.6 µM; shares compounds with CSN inh;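 active = corrected plate-normalized z-score of 5 or more, or -5 or less, or inhibition of 15% or more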;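 also: plate controls were DMSO wells with enzyme for no effect and buffer wells lacking MMP-2 for full effect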
Thrombin cntr: thrombin (bovine) inhibition, counter-screen for CSN hits. shares compounds with CSN inh. bovine thrombin cleavage of Ub4-pepOG, fluorescence polarization. inhibition, % at 16.6 µM. actives 49% (n = 540);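 active = inhibition at or above a set limit, with a fluorescence interference ratio between 0.5 and a set maximum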
HNF4A confirm: change in HNF4A binding to DNA, retest, confirmation, biochemical, fluorescence polarization, FITC-DNA. activity change, % at 12.5 µM. shares compounds with HNF4A DNA FP. 1 h. actives 99% (n = 210); call rule not given here
The depositor's hits bear a star; / = no result shown; + = active, no number. Shown are actives, neighbours in structure and some others; about 2% of the full set was active somewhere.

SMILES | ATG4B inh | Rpn11 block | HNF4A DNA FP | TPT1 inhibitor | CSN inh | SENP1 inh | HNF4A confirm | others
CSc1nc(SCC(=O)O)c2sc3nc(-c4ccccc4)c4c(c3c2n1)CCC4 | -0.6 | 5.3 | -85.1 | / | 63.9* | -1.4 | / | CSN5 deneddyl=22.8;MMP-2 counter=30.1*;Thrombin cntr=5.2
CCc1ccc(N=C2NC(=O)/C(=C/c3cc(Br)c(OCC(=O)O)c(OC)c3)S2)cc1 | 13.3 | 12.3 | -23.7 | -1.1 | 47.1* | -3.8 | / | CSN5 deneddyl=76.6*;MMP-2 counter=6.5;Thrombin cntr=-9.0
O=C1CSc2ccc(S(=O)(=O)N3CCN(c4ccccc4)CC3)cc2N1 | -11.9 | -6.0 | 5.9 | 1.9 | 2.5 | 2.6 | /
Clc1ccc(C2=Nn3c(nnc3-c3cccnc3)SC2)s1 | -13.4 | 16.4 | 1.0 | 3.8 | -0.4 | 1.0 | /
CC(=O)c1ccc(NC(=O)c2ccc(NC(=O)c3ccco3)cc2)cc1 | 1.1 | + | 86.4* | 0.6 | 19.8 | -0.3 | 111.0*
CC(O)CN(CC(C)O)c1ccc2c(c1)Cc1cc([N+](=O)[O-])ccc1-2 (stereo not given) | -2.2 | / | 94.0 | / | 58.1* | -34.6 | / | CSN5 deneddyl=37.8;MMP-2 counter=4.3;Thrombin cntr=81.7*
O=C1/C(=C\c2cc(Br)cc(Br)c2O)SC(=S)N1Cc1ccccc1 | 21.2 | 33.2 | 17.5 | 21.6 | 45.7* | 14.3 | / | CSN5 deneddyl=97.3*;MMP-2 counter=6.7;Thrombin cntr=13.1
COC(=O)c1cc(C(=O)c2cc(F)ccc2O)cn2c(=O)c3c(C)c(C)sc3nc12 | 7.5 | 32.5 | 68.0* | 5.0 | 7.6 | -33.6 | 65.7*
C#CCOCCOCCOCCNc1nc(N2CCN(C(=O)[C@H](CCCCN)n3cc(CN)nn3)CC2)nc(N2CCN(C(=O)[C@H](CCC(=O)O)n3cc([C@@H](N)CCCCN)nn3)CC2)n1 | -1.9 | -1.6 | 92.2* | / | 99.9* | -1.9 | 123.3*
O=C1/C(=C/c2ccco2)Oc2c1ccc(O)c2CN1CCCCC1 | -3.6 | -83.5 | -24.6 | -19.5 | 42.1* | -26.8 | / | MMP-2 counter=-23.4;Thrombin cntr=-60.0
CC1CCN(Cc2c(O)ccc3c2O/C(=C\c2ccco2)C3=O)CC1 | 4.7 | -69.4 | -20.1 | -32.2 | 32.3 | -26.8 | /
N#Cc1cc(Oc2ccc3ccccc3c2)c(-n2nnc3ccccc32)cc1C#N | -7.8 | 0.8 | 61.6* | 0.7 | -4.6 | 0.7 | 36.4*
Cc1ccccc1Cn1c(C)c(C(=O)NCC(C)C)sc1=O | / | -0.3 | 4.0 | / | 5.5 | 0.1 | /
N#C/C(=C/c1ccc(-c2ccc([N+](=O)[O-])cc2)o1)c1nnc(N2CCOCC2)n1-c1ccccc1 | 1.5 | 27.1 | 48.0* | / | 16.3 | -35.5 | 37.6*
Cc1ccc(-c2csc3nc[nH]c(=O)c23)cc1 | 1.4 | 0.3 | 6.4 | -4.8 | -3.3 | -1.0 | /
O=C(C1=C(O)C(=O)N(c2nc3ccc(Cl)cc3s2)C1c1ccco1)c1ccco1 (stereo not given) | 12.4 | / | -23.2 | / | 44.1* | -50.7 | / | CSN5 deneddyl=53.2*;MMP-2 counter=12.5;Thrombin cntr=15.1*
O=C(NCc1ccccc1C(F)(F)F)c1cccc2c1C(=O)c1ccc(N3CCC(N4CCCCC4)CC3)cc1S2(=O)=O | / | / | 79.3 | / | 142.6* | -28.0 | / | CSN5 deneddyl=-46.2;MMP-2 counter=-45.3*;Thrombin cntr=45.7*
Cc1cc(-c2nc3c4c5c(sc4[nH]c(=O)n3n2)CCC5)c(C)o1 | 6.4 | -11.8 | -1.7 | 16.2 | 36.0* | -1.9 | / | CSN5 deneddyl=91.9*;MMP-2 counter=3.9;Thrombin cntr=-20.0
Cc1nc2scc(C)n2c(=O)c1S(=O)(=O)N1CCN(c2ccc([N+](=O)[O-])cc2)CC1 | -0.9 | -4.9 | -0.4 | -1.8 | 7.2 | -54.0 | /
O=Cc1ccccc1Oc1ccccc1 | -2.3 | -4.7 | -1.4 | -1.9 | 1.4 | 0.4 | /
Nc1c(C(=O)O)sc2nc3c(cc12)CCCC3 | -4.3 | 12.0 | 4.6 | 1.9 | -0.8 | -44.6 | /
CCCNC(=O)C1(C)CCCN(C(=O)c2c(C)noc2C)C1 (stereo not given) | / | -4.9 | 0.6 | / | 4.2 | 3.1 | /
O=C(NCc1ccccc1)C(c1ccccc1)n1c(=O)c(-c2ccco2)nc2ccccc21 (stereo not given) | / | / | 26.6 | / | 10.2 | -38.5 | /
CC(NC(=O)C1CCN(C(=O)c2ccc(F)cc2)CC1)c1ccc(S(N)(=O)=O)cc1 (stereo not given) | -1.6 | -0.5 | 5.0 | / | 1.9 | 2.4 | /
Cc1sc(NC(=O)CCl)c(C(=O)c2ccccc2)c1C | 2.4 | -3.3 | -1.4 | -1.0 | 7.4 | 0.5 | /
COc1ccc(Nc2c[nH]c(=O)[nH]c2=O)cc1 | 1.2 | 1.7 | -0.5 | / | 0.7 | 0.6 | /
Nc1ccc2ccccc2c1N=Nc1ccccc1 | 10.5 | -5.3 | -2.5 | / | -2.1 | 5.9 | /
CC1C=CC=CC=CC=CC=CC=CC=CC(OC2OC(C)C(O)C(N)C2O)CC2OC(O)(CC(O)CC(O)C(O)CCC(O)CC(O)CC(=O)OC(C)C(C)C1O)CC(O)C2C(=O)O (stereo not given) | 6.3 | 43.5* | -11.5 | / | 39.3* | -10.0 | / | CSN5 deneddyl=78.1*;MMP-2 counter=-0.7;Thrombin cntr=15.0*
CCOC1=C/C(=C/c2c(N)n3nc(-c4ccccc4)sc3nc2=O)C=CC1=O | 21.2 | / | 32.0 | / | 40.8* | -26.3 | / | CSN5 deneddyl=6.3;MMP-2 counter=4.9;Thrombin cntr=63.8*
